ChEMBL document CHEMBL5705905, “Pharmacological targeting of kinases MST1 and MST2 augments tissue repair and regeneration” (Sci Transl Med, 2016)
Calls of active or inactive are those of the source. The calls are words filed in the database; no cut-off is given here.

Key:
[1] = molecular target: Phosphorylase b kinase gamma catalytic chain, liver/testis isoform (Homo sapiens) (UniProt P15735); test: Inhibition of PHKG2 (unknown origin) assessed as remaining activity at 1 uM by Kinome scan method relative to control
[2] = molecular target: Mitogen-activated protein kinase kinase kinase 10 (Homo sapiens) (UniProt Q02779); test: Inhibition of MLK2 (unknown origin) assessed as remaining activity at 1 uM by Kinome scan method relative to control
[3] = Apparent volume of distribution in male Sprague-Dawley rat at 5 mg/kg, iv measured for 24 hrs by LC-MS/MS analysis; format: ADME, organism-based; details: in vivo, read-out: Vz
Summary of the method: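 Sprague-Dawley rats, single intravenous or oral dose. Parameters (half-life, AUC, bioavailability) reported in a supplementary table.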

[4] = molecular target: Serine/threonine-protein kinase Nek10 (Homo sapiens) (UniProt Q6ZWH5); test: Inhibition of NEK10 (unknown origin) assessed as remaining activity at 1 uM by Kinome scan method relative to control
[5] = tested on: Phosphatidylinositol 4,5-bisphosphate 3-kinase catalytic subunit alpha isoform (Homo sapiens), P42336 [E545A]; test: Inhibition of PIK3CA E545A mutant (unknown origin) assessed as remaining activity at 1 uM by Kinome scan method relative to control
[6] = molecular target: Cyclin-dependent kinase 16 (Homo sapiens) (UniProt Q00536); test: Inhibition of PCTK1 (unknown origin) assessed as remaining activity at 1 uM by Kinome scan method relative to control
[7] = tested on: Tyrosine-protein kinase ABL1 (Homo sapiens), P00519 [Q252H]; test: Inhibition of ABL1 Q252H mutant (unknown origin) assessed as remaining activity at 1 uM by Kinome scan method relative to control
Summary of the method: (§1)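 Active-site-dependent competition-binding (KINOMEscan) panel of 468 kinases, test compound at 1 μM (from a 10 mM DMSO stock). Read-out is ctrl% = (test signal − positive control signal)/(negative control signal − positive control signal) × 100. DMSO is the negative control (100%) and a control compound is the positive control (0%). Lower ctrl% means tighter binding.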

[8] = molecular target: Serine/threonine-protein kinase LATS2 (Homo sapiens) (UniProt Q9NRM7); test: Inhibition of LATS2 (unknown origin) assessed as remaining activity at 1 uM by Kinome scan method relative to control
[9] = tested on: ALK tyrosine kinase receptor (Homo sapiens), Q9UM73 [L1196M]; test: Inhibition of ALK L1196M mutant (unknown origin) assessed as remaining activity at 1 uM by Kinome scan method relative to control; summary of the method: as §1
[10] = molecular target: Rho-associated protein kinase 1 (Homo sapiens) (UniProt Q13464); test: Inhibition of ROCK1 (unknown origin) assessed as remaining activity at 1 uM by Kinome scan method relative to control
Summary of the method: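 KINOMEscan active-site competition binding assay at 1 μM against 468 kinases. Ctrl% = (test − positive control)/(negative control DMSO − positive control) × 100; lower values mean tighter binding.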

[11] = molecular target: Myosin-IIIa (Homo sapiens) (UniProt Q8NEV4); test: Inhibition of MYO3A (unknown origin) assessed as remaining activity at 1 uM by Kinome scan method relative to control
[12] = molecular target: Insulin receptor (Homo sapiens) (UniProt P06213); test: Inhibition of INSR (unknown origin) assessed as remaining activity at 1 uM by Kinome scan method relative to control
[13] = molecular target: Homeodomain-interacting protein kinase 1 (Homo sapiens) (UniProt Q86Z02); test: Inhibition of HIPK1 (unknown origin) assessed as remaining activity at 1 uM by Kinome scan method relative to control
[14] = molecular target: Serine/threonine-protein kinase BRSK2 (Homo sapiens) (UniProt Q8IWQ3); test: Inhibition of BRSK2 (unknown origin) assessed as remaining activity at 1 uM by Kinome scan method relative to control; summary of the method: as §1
[15] = molecular target: Phosphatidylinositol 3-kinase C2 domain-containing subunit gamma (Homo sapiens) (UniProt O75747); test: Inhibition of PIK3C2G (unknown origin) assessed as remaining activity at 1 uM by Kinome scan method relative to control
[16] = molecular target: Dual specificity protein kinase TTK (Homo sapiens) (UniProt P33981); test: Inhibition of TTK (unknown origin) assessed as remaining activity at 1 uM by Kinome scan method relative to control
[17] = molecular target: Serine/threonine-protein kinase MARK2 (Homo sapiens) (UniProt Q7KZI7); test: Inhibition of MARK2 (unknown origin) assessed as remaining activity at 1 uM by Kinome scan method relative to control
[18] = molecular target: Mitogen-activated protein kinase 13 (Homo sapiens) (UniProt O15264); test: Inhibition of P38delta (unknown origin) assessed as remaining activity at 1 uM by Kinome scan method relative to control
[19] = molecular target: Serine/threonine-protein kinase TAO1 (Homo sapiens, UniProt Q7L7X3); test: Binding affinity to TAOK1 (unknown origin) assessed as dissociation constant
[20] = molecular target: Ribosomal protein S6 kinase alpha-1 (Homo sapiens) (UniProt Q15418); test: Inhibition of N-terminal kinase domain RSK1 (unknown origin) assessed as remaining activity at 1 uM by Kinome scan method relative to control
[21] = molecular target: Epithelial discoidin domain-containing receptor 1 (Homo sapiens) (UniProt Q08345); test: Inhibition of DDR1 (unknown origin) assessed as remaining activity at 1 uM by Kinome scan method relative to control
HepG2 = test: Inhibition of Flag-tagged MST1 Y101F/D109A mutant (unknown origin) in human HepG2 cells assessed as MOB1 phosphorylation level at 3 uM by immunoblot analysis; format: cell-based
[22] = molecular target: Serine/threonine-protein kinase TBK1 (Homo sapiens) (UniProt Q9UHD2); test: Inhibition of TBK1 (unknown origin) assessed as remaining activity at 1 uM by Kinome scan method relative to control
[23] = molecular target: BMP-2-inducible protein kinase (Homo sapiens) (UniProt Q9NSY1); test: Inhibition of BIKE (unknown origin) assessed as remaining activity at 1 uM by Kinome scan method relative to control
Summary of the method: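 KINOMEscan active-site-dependent competition-binding panel of 468 kinases, compound at 1 μM from a DMSO stock. Result reported as ctrl% = (test signal − positive control signal)/(negative control signal − positive control signal) × 100. The negative control is DMSO (100%) and the positive control is a control compound (0%). Lower ctrl% means tighter binding.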

Sequence of Homeodomain-interacting protein kinase 1 (Homo sapiens) (Q86Z02 whole entry, looked up): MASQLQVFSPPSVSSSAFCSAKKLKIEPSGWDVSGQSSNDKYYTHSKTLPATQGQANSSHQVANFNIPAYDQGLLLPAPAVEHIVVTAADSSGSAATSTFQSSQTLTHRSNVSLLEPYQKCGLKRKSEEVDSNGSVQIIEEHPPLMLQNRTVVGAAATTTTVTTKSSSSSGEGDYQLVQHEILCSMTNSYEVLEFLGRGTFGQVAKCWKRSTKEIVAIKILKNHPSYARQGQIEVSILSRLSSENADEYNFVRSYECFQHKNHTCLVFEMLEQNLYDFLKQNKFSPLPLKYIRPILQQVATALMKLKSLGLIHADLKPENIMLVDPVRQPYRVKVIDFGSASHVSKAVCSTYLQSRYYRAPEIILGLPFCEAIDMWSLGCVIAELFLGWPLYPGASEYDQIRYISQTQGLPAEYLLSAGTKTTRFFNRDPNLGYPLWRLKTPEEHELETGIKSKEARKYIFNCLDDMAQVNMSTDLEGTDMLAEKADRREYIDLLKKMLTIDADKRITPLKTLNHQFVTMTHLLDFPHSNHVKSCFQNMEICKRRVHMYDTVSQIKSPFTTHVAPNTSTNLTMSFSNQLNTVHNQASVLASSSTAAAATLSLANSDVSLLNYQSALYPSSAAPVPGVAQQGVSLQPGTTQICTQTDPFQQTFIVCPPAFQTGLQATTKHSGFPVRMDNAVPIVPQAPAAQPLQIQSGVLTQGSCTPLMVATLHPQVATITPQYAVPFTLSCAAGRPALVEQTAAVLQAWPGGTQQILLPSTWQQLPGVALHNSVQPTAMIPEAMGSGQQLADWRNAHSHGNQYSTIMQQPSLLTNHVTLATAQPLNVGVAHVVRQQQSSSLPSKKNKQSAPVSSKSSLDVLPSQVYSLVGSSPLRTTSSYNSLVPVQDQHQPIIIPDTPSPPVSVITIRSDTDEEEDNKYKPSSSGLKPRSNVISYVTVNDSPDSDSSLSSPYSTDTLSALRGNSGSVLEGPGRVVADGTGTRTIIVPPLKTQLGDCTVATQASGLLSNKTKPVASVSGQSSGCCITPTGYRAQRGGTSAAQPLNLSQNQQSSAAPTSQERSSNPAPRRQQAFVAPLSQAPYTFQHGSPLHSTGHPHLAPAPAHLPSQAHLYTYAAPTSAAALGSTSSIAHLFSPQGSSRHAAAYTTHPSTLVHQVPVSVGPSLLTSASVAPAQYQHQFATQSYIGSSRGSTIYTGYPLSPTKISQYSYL
Sequence of Serine/threonine-protein kinase TAO1 (Q7L7X3 whole entry, the tested form may be a part): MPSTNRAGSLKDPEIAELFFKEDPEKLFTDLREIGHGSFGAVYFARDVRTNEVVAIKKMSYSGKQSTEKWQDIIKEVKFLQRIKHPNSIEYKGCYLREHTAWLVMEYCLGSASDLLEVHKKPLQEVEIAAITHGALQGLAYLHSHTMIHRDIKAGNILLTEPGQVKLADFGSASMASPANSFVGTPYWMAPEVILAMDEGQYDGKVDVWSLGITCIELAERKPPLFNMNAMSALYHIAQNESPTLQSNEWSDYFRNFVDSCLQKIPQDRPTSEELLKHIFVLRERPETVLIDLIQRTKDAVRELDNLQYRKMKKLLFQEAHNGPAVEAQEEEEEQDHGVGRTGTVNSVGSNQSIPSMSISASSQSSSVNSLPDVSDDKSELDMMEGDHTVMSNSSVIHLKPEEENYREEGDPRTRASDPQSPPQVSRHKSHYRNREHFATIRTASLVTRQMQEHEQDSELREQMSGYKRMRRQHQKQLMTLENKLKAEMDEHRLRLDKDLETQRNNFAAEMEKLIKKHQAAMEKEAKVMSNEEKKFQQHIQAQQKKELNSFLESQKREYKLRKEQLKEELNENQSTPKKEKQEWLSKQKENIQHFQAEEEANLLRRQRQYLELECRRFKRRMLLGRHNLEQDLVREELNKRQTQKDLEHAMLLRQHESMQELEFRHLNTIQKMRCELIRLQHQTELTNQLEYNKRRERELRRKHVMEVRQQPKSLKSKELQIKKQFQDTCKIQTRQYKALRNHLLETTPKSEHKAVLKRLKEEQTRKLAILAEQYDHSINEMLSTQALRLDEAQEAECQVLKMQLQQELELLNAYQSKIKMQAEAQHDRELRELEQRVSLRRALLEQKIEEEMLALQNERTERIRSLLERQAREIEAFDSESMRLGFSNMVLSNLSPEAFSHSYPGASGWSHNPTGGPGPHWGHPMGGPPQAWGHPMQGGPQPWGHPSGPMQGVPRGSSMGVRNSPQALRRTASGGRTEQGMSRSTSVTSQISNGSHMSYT
Sequence of Cyclin-dependent kinase 16 (Homo sapiens) (Q00536 whole entry): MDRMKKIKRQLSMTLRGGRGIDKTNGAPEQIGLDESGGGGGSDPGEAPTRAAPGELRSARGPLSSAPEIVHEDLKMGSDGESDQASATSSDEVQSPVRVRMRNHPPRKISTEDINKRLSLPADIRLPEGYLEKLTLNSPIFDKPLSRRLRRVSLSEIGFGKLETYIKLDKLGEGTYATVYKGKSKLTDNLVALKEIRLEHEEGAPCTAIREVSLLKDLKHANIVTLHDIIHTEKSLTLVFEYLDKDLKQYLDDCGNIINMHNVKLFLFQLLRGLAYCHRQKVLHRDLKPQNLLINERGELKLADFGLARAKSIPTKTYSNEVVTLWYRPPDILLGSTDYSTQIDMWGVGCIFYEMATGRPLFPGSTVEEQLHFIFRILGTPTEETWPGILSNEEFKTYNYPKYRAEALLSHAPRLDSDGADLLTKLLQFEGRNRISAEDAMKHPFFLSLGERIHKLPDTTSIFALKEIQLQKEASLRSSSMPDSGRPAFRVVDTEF
Sequence of Dual specificity protein kinase TTK (Homo sapiens) (P33981 whole entry): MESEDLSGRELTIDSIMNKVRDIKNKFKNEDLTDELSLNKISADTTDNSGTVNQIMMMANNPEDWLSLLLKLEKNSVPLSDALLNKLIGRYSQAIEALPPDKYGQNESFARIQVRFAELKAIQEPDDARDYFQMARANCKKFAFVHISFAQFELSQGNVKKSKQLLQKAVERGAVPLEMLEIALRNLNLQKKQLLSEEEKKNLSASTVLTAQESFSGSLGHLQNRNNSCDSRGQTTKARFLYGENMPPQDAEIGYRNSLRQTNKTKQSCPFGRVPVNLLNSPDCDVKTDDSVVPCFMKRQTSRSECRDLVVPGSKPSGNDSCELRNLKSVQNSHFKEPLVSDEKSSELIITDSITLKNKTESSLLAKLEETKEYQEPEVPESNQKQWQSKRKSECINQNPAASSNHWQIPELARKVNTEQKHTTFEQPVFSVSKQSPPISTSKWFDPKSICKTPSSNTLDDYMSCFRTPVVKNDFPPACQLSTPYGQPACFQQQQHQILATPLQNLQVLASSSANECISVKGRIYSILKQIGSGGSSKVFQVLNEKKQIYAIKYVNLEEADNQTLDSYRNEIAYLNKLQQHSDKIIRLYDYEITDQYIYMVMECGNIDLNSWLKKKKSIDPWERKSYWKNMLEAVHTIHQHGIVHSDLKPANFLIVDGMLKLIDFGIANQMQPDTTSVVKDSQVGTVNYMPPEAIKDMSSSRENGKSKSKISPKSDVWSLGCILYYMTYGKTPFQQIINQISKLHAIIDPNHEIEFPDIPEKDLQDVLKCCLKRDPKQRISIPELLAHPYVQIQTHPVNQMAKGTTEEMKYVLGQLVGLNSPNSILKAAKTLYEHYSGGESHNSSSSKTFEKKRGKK
Sequence of Serine/threonine-protein kinase TBK1 (Homo sapiens) (Q9UHD2 whole entry): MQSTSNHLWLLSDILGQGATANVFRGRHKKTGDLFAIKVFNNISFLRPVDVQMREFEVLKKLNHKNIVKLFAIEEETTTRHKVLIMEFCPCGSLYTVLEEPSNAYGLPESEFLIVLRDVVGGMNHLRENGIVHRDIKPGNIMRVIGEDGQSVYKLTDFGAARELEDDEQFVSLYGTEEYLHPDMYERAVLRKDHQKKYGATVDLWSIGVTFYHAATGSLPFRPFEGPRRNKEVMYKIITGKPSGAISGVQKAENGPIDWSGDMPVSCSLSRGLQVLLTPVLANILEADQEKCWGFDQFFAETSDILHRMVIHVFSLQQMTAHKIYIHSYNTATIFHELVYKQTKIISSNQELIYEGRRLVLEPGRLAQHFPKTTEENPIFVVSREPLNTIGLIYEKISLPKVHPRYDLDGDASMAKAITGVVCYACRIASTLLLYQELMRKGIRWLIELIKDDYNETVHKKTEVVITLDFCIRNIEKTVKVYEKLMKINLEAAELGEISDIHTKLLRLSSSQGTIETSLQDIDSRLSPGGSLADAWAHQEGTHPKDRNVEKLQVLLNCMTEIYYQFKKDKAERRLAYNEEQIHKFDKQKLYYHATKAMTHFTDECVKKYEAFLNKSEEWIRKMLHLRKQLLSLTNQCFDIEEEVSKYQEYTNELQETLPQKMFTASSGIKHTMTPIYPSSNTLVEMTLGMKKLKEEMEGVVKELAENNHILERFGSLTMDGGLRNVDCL
Sequence of Mitogen-activated protein kinase 13 (Homo sapiens) (O15264 whole entry): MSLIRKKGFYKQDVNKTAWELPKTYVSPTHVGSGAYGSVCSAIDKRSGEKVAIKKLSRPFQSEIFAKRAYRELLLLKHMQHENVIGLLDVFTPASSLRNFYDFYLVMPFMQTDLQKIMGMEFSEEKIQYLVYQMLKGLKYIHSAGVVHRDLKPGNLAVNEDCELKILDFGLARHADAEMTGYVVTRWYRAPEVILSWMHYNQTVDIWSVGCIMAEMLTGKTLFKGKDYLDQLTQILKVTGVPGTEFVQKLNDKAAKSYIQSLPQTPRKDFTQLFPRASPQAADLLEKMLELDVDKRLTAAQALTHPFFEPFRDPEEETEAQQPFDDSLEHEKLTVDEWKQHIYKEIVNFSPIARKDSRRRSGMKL
Sequence of Phosphorylase b kinase gamma catalytic chain, liver/testis isoform (Homo sapiens) (P15735 whole entry, canonical isoform): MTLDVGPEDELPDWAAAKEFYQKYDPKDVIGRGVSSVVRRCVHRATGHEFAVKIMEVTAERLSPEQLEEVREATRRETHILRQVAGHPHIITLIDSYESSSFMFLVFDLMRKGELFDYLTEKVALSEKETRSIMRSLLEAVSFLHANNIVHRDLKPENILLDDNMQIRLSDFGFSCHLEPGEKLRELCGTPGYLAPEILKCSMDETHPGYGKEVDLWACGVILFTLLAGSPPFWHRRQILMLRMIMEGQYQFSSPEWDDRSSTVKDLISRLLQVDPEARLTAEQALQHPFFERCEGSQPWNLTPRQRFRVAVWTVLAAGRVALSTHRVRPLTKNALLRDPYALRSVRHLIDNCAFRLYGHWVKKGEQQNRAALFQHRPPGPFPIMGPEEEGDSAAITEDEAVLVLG

Structure (SMILES): CN1C(=O)c2sccc2N(C)c2nc(Nc3ccc(S(N)(=O)=O)cc3)ncc21
- Activity [1]: 100%
- Activity [2]: 77%
- Vd [3]: 7.1 L/kg
- Activity [4]: 70%
- Activity [5]: 81%
- Activity [6]: 93%
- Activity [7]: 15%
- Activity [8]: 100%
- Activity [9]: 100%
- Activity [10]: 89%
- Activity [11]: 100%
- Activity [12]: 98%
- Activity [13]: 91%
- Activity [14]: 99%
- Activity [15]: 100%
- Activity [16]: 99%
- Activity [17]: 93%
- Activity [18]: 94%
- Kd [19]: 0.18 µM
- Activity [20]: 91%
- Activity [21]: 63%
- inhibition (HepG2): Active
- Activity [22]: 90%
- Activity [23]: 95%
